ChEMBL document CHEMBL3046214, “Friedelane triterpenes from Celastrus vulcanicola as photosynthetic inhibitors” (J Agric Food Chem, 2010)
One block for each molecule: values may come before it. The source made the active and inactive calls. The rule behind the calls is not given here.

What was measured:
[1] = tested on: Lolium perenne; test: Inhibition of photosynthetic efficiency in Lolium perenne (perennial ryegrass) assessed as effect on OJIP transients at 200 uM measured 72 hr post compound application; assay type: functional, organism-based
Procedure, shortened: (§1)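 Greenhouse L. perenne sprayed 18 days after emergence (20 mM DMSO stock diluted into 0.05% Tween-20; vehicle-sprayed controls). Leaves dark-adapted 15 min, then excited with 3000 μmol photons m-2 s-1 red light (650 nm) from three LEDs. OJIP transients recorded at room temperature with a Handy PEA. PI(abs) and other parameters are shown on radar plots normalized to control.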

[2] = tested on: Lolium perenne; test: Effect on photosynthetic efficiency in Lolium perenne (perennial ryegrass) assessed as increase in OJIP transients at 100 uM measured 72 hr post compound application; assay type: functional; procedure, shortened: as §1
[3] = tested on: Lolium perenne; test: Inhibition of photosynthetic efficiency in Lolium perenne (perennial ryegrass) at 200 uM measured 24 to 72 hr post compound application; assay type: functional; procedure, shortened: as §1
[4] = tested on: Lolium perenne; test: Inhibition of photosynthetic efficiency in Lolium perenne (perennial ryegrass) assessed as effect on OJIP transients at 100 uM measured 24 to 48 hr post compound application; assay type: functional, organism-based; procedure, shortened: as §1
[5] = tested on: Spinacia oleracea; test: Effect on photosynthesis efficiency in Spinacia oleracea (spinach) leaves freshly lysed chloroplasts assessed as change in chlorophyll a fluorescence at 150 to 450 uM; assay type: functional
Procedure, shortened: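 Freshly lysed spinach thylakoids (20 μg Chl) were placed on filter paper with a dot-blot apparatus and dipped in 3 mL basal electron transport medium without MV, containing compound. After 5 min dark adaptation, fluorescence was excited with 3000 μmol m-2 s-1 650 nm LED light (2 s pulse) at room temperature. Wt = (Ft−F0)/(FJ−F0), difference from control used for K-band; five replicates.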

[6] = tested on: Spinacia oleracea; test: Increase in Magnesium-transporting ATPase activity in Spinacia oleracea (spinach) leaves chloroplasts thylakoids at 200 uM
Procedure, shortened: (§2)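 Spinach chloroplasts were isolated in 350 mM sorbitol, 5 mM ascorbate, 20 mM MES pH 6.5, centrifuged at 3000g for 60 s, washed, and resuspended in 35 mM HEPES pH 7.6. Light-triggered Mg2+-ATPase activity of thylakoid membranes was measured as released inorganic phosphate. Ammonium chloride served as positive control.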

[7] = tested on: Spinacia oleracea; test: Increase in Magnesium-transporting ATPase activity in Spinacia oleracea (spinach) leaves chloroplasts thylakoids at 300 uM; procedure, shortened: as §2
[8] = tested on: Spinacia oleracea; test: Inhibition of uncoupled electron transport from water to MV in Spinacia oleracea (spinach) leaves chloroplasts at 50 to 300 uM using Clark type electrode system based method; assay type: functional, organism-based
Procedure, shortened: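 Water-to-MV electron transport measured with a Clark electrode in the basal medium (20 μg Chl/mL, 50 μM MV, 15 mM tricine-KOH pH 8.0, 1 min illumination), with 6 mM NH4Cl added as uncoupler.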

[9] = tested on: Spinacia oleracea; test: Inhibition of basal electron transport from water to MV in Spinacia oleracea (spinach) leaves chloroplasts at 50 to 300 uM using Clark type electrode system based method; assay type: functional, organism-based
[10] = tested on: Spinacia oleracea; test: Inhibition of phosphorylating noncyclic electron transport from water to MV in Spinacia oleracea (spinach) leaves chloroplasts at 50 to 300 uM using Clark type electrode system based method; assay type: functional
Procedure, shortened: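 Clark-electrode measurement of water-to-MV electron flow in the basal medium (sorbitol, KCl, MgCl2, 0.5 mM KCN, 50 μM MV, 15 mM tricine-KOH pH 8.0; 20 μg Chl/mL; 1 min light), with 1 mM ADP and 3 mM KH2PO4 added.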

[11] = tested on: Spinacia oleracea; test: Inhibition of photophosphorylation in Spinacia oleracea (spinach) leaves chloroplasts by titrimetry; assay type: functional; settings: read-out: I50
Procedure, shortened: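 Intact spinach chloroplasts (20 μg Chl/mL) were osmotically broken in 3 mL of weakly buffered medium: 100 mM sorbitol, 10 mM KCl, 5 mM MgCl2, 0.5 mM KCN, 1 mM tricine-KOH pH 8.0, 50 μM MV and 1 mM ADP. ATP synthesis was taken from the medium alkalization rate in the linear part of illumination, calibrated by HCl back-titration, as μmol ATP (mg Chl)-1 h-1. I50 was obtained from concentration-activity plots; three replicates.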

[12] = tested on: Spinacia oleracea; test: Increase in Magnesium-transporting ATPase activity in Spinacia oleracea (spinach) leaves chloroplasts thylakoids at 100 uM; procedure, shortened: as §2
[13] = tested on: Physalis ixocarpa; test: Effect on biomass production in Physalis ixocarpa assessed as plant dry weight at 200 uM measured 14 days post compound application relative to untreated control; assay type: functional
Procedure, shortened: (§3)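 Greenhouse-grown plants (pots, watered daily, 25 to 30 °C) of similar size, sprayed at 15 (P. ixocarpa) or 18 (L. perenne) days after emergence. Compound taken from a 20 mM DMSO stock into aqueous 0.05% w/v Tween-20; controls were sprayed with water containing the same DMSO and Tween-20. Plants harvested at ground level, oven-dried at 65 °C to constant weight, then weighed.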

[14] = tested on: Physalis ixocarpa; test: Effect on biomass production in Physalis ixocarpa assessed as plant dry weight at 100 uM measured 14 days post compound application relative to untreated control; assay type: functional; procedure, shortened: as §3
[15] = tested on: Lolium perenne; test: Effect on biomass production in Lolium perenne (perennial ryegrass) assessed as plant dry weight at 100 uM measured 14 days post compound application relative to untreated control; assay type: functional; procedure, shortened: as §3
[16] = tested on: Lolium perenne; test: Effect on biomass production in Lolium perenne (perennial ryegrass) assessed as plant dry weight at 200 uM measured 14 days post compound application relative to untreated control; assay type: functional; procedure, shortened: as §3
[17] = tested on: Physalis ixocarpa; test: Inhibition of photosynthetic efficiency in Physalis ixocarpa intact leaves assessed as increase in chlorophyll a fluorescence transients at 100 uM measured 72 hr post compound application; assay type: functional, organism-based
Procedure, shortened: (§4)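 P. ixocarpa plants sprayed 15 days after emergence (greenhouse, 25-30 °C; 20 mM DMSO stock diluted into 0.05% Tween-20; vehicle-sprayed controls). Leaves dark-adapted 15 min, then excited with 650 nm red LED light at 3000 μmol photons m-2 s-1. Chl a OJIP transients recorded with a Handy PEA at room temperature. PI(abs) is normalized to control; K-, J- and I-bands come from variable fluorescence difference curves; five replicates.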

[18] = tested on: Physalis ixocarpa; test: Inhibition of photosynthetic efficiency in Physalis ixocarpa intact leaves assessed as reduction in PI(abs) level at 200 uM measured 48 hr post compound application; assay type: functional; procedure, shortened: as §4
[19] = tested on: Physalis ixocarpa; test: Inhibition of photosynthetic efficiency in Physalis ixocarpa intact leaves assessed as reduction in chlorophyll a fluorescence transients at 200 uM measured 48 hr post compound application; assay type: functional; procedure, shortened: as §4
[20] = tested on: Physalis ixocarpa; test: Inhibition of photosynthetic efficiency in Physalis ixocarpa intact leaves assessed as increase in chlorophyll a fluorescence transients at 100 uM measured 48 hr post compound application; assay type: functional; parameters: scale not given: the % may be the effect or the level left; procedure, shortened: as §4
[21] = tested on: Physalis ixocarpa; test: Inhibition of photosynthetic efficiency in Physalis ixocarpa intact leaves assessed as reduction in PI(abs) level at 100 uM measured 48 hr post compound application; assay type: functional; procedure, shortened: as §4
[22] = tested on: Physalis ixocarpa; test: Inhibition of photosynthetic efficiency in Physalis ixocarpa intact leaves assessed as effect on OJIP transients at 100 uM measured 24 hr post compound application; assay type: functional, organism-based; procedure, shortened: as §4
[23] = tested on: Lolium perenne; test: Effect on photosynthetic efficiency in Lolium perenne (perennial ryegrass) assessed as increase in PI(abs) transients at 100 uM measured 72 hr post compound application; assay type: functional; procedure, shortened: as §1

Activity [6]: 112% | Activity [7]: 123% | IC50 [11]: 82 µM | Activity [12]: 110%
Compound: C[C@H]1[C@@H](O)CC[C@@H]2[C@]1(C)CC[C@H]1[C@@]2(C)CC[C@@]2(C)[C@@H]3CC(C)(C)CC[C@]3(C)CC[C@]12C [EPIFRIEDELINOL]
inhibition [1]: inactive | Activity [2]: 20% | inhibition at 200 µM [3]: 12% | inhibition [4]: inactive | Activity [5]: Active | inhibition [8]: inactive | inhibition [9]: inactive | inhibition [10]: inactive | Activity [13]: 101.3% | Activity [14]: 23.2% | Activity [15]: 79.6% | Activity [16]: 91.2% | Activity [17]: Active | inhibition at 200 µM [18]: 15% | inhibition at 200 µM [19]: 10% | Activity [20]: 10% | inhibition at 100 µM [21]: 40% | inhibition [22]: inactive | Activity [23]: 10%

IC50 [11]: 182 µM
Compound: C[C@H]1C(=O)CC[C@@H]2[C@]1(C)CC[C@H]1[C@@]2(C)CC[C@@]2(C)[C@@H]3CC(C)(C)CC[C@]3(C)CC[C@]12C [FRIEDELINE]

IC50 [11]: 269 µM
Compound: C[C@H]1C(=O)CC[C@@H]2[C@]1(C)CC[C@H]1[C@@]2(C)CC[C@@]2(C)[C@@H]3C[C@](C)(C(=O)O)CC[C@]3(C)CC[C@]12C [MAYTENOIC ACID]
